Bioassay records: PubChem BioAssay, Sanford-Burnham Center for Chemical Genomics
MT1-MMP act inh: blockers of MT1-MMP proenzyme processing, primary screen, HT1080 RFP-PRO-GFP cells, GFP/RFP fluorescence; Matrix metalloproteinase-14 (Homo sapiens), P50281; GFP/RFP ratio fluorescence, overnight; percent of plate control window, DMSO zero; GFP/RFP ratio change, % at 20 µM; actives 0.061% (n = 360,000); AID 651647, 2012;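 active means GFP/RFP ratio change of at least 30% with cell ATP level not reduced by more than half and red fluorescence within 50% of control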
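Assay system: RFP-PRO-GFP reporter HT1080 cells; read-out basis: GFP/RFP fluorescence ratio; benchmarks: DMSO wells and RFP-L50D-GFP cells; doses: 20 µM single dose, 1% DMSO; schedule: overnight cell settling, then overnight compound exposure, 37 °C, 5% CO2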
PABP FP inh: PABP poly(A) RNA binding inhibitors, primary screen, biochemical, fluorescence polarization, uHTS; calls only at 35 µM; actives 1% (n = 290,000); AID 2014, 2009;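 further: calls also rest on retests at 20 µM and on dose response follow-up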
eIF4H inh: human eIF4H binding inhibitors, primary screen, translation initiation inhibitor project, biochemical, uHTS, fluorescence polarization; Eukaryotic translation initiation factor 4H (Homo sapiens), Q15056; eIF4H fluorescence polarization binding assay; inhibition, % at 35 µM; actives 0.94% (n = 290,000); AID 2012, 2009;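 further: calls also rest on retests at 20 µM and on dose response follow-up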
MLLE-PAM2 inh: inhibitors of PABP1 MLLE–PAM2 peptide binding, primary screen, biochemical, fluorescence polarization, FITC-PAM2, GST-MLLE | Polyadenylate-binding protein 1 (Homo sapiens), P11940 | actives 0.36% (n = 360,000) | inhibition, % at 20 µM | AID 588489, 2011; in the data active means inhibition above about 35%, passing the limit was not always enough
SKN-1 block: suppressors of acrylamide-induced Pgst-4::GFP reporter in worms, primary screen, SKN-1 inhibitor project, whole organism, uHTS, GFP/RFP fluorescence ratio, strain VP596; C. elegans VP596 Pgst-4::GFP/RFP ratio, 24 h; inhibition, % at 21.8 µM; actives 0.49% (n = 360,000);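 active means interference check ratio from 0.5 to 1.5 plus GFP to RFP signal ratio inhibition reaching or exceeding a fixed threshold, cut at about 30% in these data, passing the limit was not always enough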
Each line names hits and unclear results; the compound was inactive in the other large screens. A selection: hits, their analogues and other compounds. The true share with any hit is near 1.8%. Unless noted, how the calls were made is not given here.

CC1CCC(NC(=O)c2[nH]c(C(F)(F)F)nc2-c2ccccc2)CC1 (stereo unspecified)	none (no result: PABP FP inh, eIF4H inh)
N#Cc1c2c(c(-c3ccco3)[nH]c1=O)CCCC2	MLLE-PAM2 inh 42
CCN1c2ccccc2N(C)C1(C)c1ccccc1 (stereo unspecified)	PABP FP inh active, eIF4H inh 84
C(/C=C/c1ccco1)=N/N1CCN(c2ccccc2)CC1	SKN-1 block 59.4
Brc1ccc(C2Nc3cccc4cccc(c34)N2)o1	PABP FP inh active, eIF4H inh 98.8
COC/C=C/C1=CC2=CC(=O)C(C)(OC(=O)c3cnc4ccccc4n3)C(=O)C2=CN1c1ccc(CO)cc1 (stereo unspecified)	PABP FP inh active, eIF4H inh 102.4 (no result: MT1-MMP act inh, MLLE-PAM2 inh, SKN-1 block)
Cc1cccc(NC(=O)COC(=O)CN2C(=O)C3CCCCC3C2=O)c1C (stereo unspecified)	none (no result: PABP FP inh, eIF4H inh)
N#Cc1ccccc1OCC(=O)OCC(=O)c1ccc[nH]1	none (no result: PABP FP inh, eIF4H inh)
Cc1c(C(=O)OC2CCC(C)CC2)[nH]c2c1C(=O)CCC2 (stereo unspecified)	eIF4H inh 75.0
C=C(C)C(=O)Nc1cccc(C2=NOC3(C2)C[C@@H](C(N)=O)N(C(=O)CCCCC)C3)c1 (stereo partly specified)	PABP FP inh active, eIF4H inh 80.8 (no result: MT1-MMP act inh, MLLE-PAM2 inh, SKN-1 block)
Cc1ccc(NC(=O)CSc2ccc(-c3ccco3)nn2)cc1	none
COc1cccc(C(C(=O)NC(C)(C)C)N(CCc2ccccc2)C(=O)CCC(=O)Nc2cc(C)on2)c1OC (stereo unspecified)	none
c1ccc(-c2csc(-c3ccncc3)n2)cc1	SKN-1 block 69.8
C=CCNC(=O)c1cc2c(=O)n3ccccc3nc2s1	SKN-1 block 41
CCO/C=C/C(O)(CNC(=O)c1ccc(C(C)(C)C)cc1)C(F)(F)F (stereo unspecified)	PABP FP inh active
Cc1nc(NCc2ccco2)c2c3c(sc2n1)CCC3	none
O=C(O)Cc1csc(-c2ccc(F)cc2)n1	none
NC(=O)c1c(N)sc2c1CCCCC2	none
COc1ccccc1NOC(=O)CCOc1ccccc1	none (no result: PABP FP inh, eIF4H inh)
CCCCCCn1c(=O)n2n(c1=O)[C@@H]1CN(S(=O)(=O)c3ccc(C)cc3)C[C@]1(O)[C@@H](OC(=O)NCc1ccco1)C2	none (no result: PABP FP inh, eIF4H inh)
CCCCn1c(N)c(N(CCOC)C(=O)COC(=O)CCOc2ccc(C)cc2)c(=O)[nH]c1=O	none (no result: PABP FP inh, eIF4H inh)
C/C(=C\c1cc2ccccc2o1)C1Nc2cccc3cccc(c23)N1	none (no result: PABP FP inh, eIF4H inh)
COC(=O)c1ccccc1NC(=S)NC(=O)c1ccc2c(c1)OCO2	MLLE-PAM2 inh 41.5
Oc1ccccc1/C=N/c1c(-c2ccco2)nc2ccccn12	PABP FP inh inconclusive, eIF4H inh inconclusive
O=C(NCc1ccco1)C1C(=O)Nc2ccccc2C(=O)N1C1CCCCC1 (stereo unspecified)	none (no result: PABP FP inh, eIF4H inh, MLLE-PAM2 inh)
Cc1cccc(-c2ccc3c(c2)C2CC3CCN2C)c1 (stereo unspecified)	none (no result: PABP FP inh, eIF4H inh)
Cc1csc(NC(=O)CSc2nc(=O)n(CCN(C)C)c3c2CCCC3)n1	none (no result: PABP FP inh, eIF4H inh)
O=C(C=C1SCCS1)/C=C/c1ccco1	PABP FP inh active, eIF4H inh 90
CC(=O)[C@@H]1[C@@H](C(=O)c2ccc(F)cc2)[C@]2(C(=O)Nc3ccccc32)[C@H]2C=Cc3cc(F)ccc3N12	none
CCN(CC(=O)Nc1ccccc1C(F)(F)F)C(=O)CN1C(=O)NC(C)(c2ccc3ccccc3c2)C1=O (stereo unspecified)	none (no result: PABP FP inh, eIF4H inh)
c1ccc(CSc2nnc(-c3cccnc3)o2)cc1	none
CCCCn1c(N)c(N(CC)C(=O)C2=NN(c3ccccc3)C(=O)CC2)c(=O)[nH]c1=O	none (no result: PABP FP inh, eIF4H inh)
Cc1cccc(NC(=O)COC(=O)C2COc3ccccc3O2)c1C (stereo unspecified)	none (no result: PABP FP inh, eIF4H inh)
O=c1[nH]c2ccc(Br)cc2c(=O)o1	none (no result: PABP FP inh, eIF4H inh)
N#Cc1c(NC(=O)c2ccco2)sc2c1CCC2	PABP FP inh active, eIF4H inh 74
COc1ccc(C(=O)NC(=S)Nc2ccc3c4c(cccc24)CC3)cc1OC	PABP FP inh active, eIF4H inh 12
Cc1nc2cc(-c3ccsc3-n3c(C)ccc3C)[nH]n2c(=O)c1Cl	PABP FP inh active, eIF4H inh 85
Cc1ccc2cc(C#N)c(N3CCCC3)nc2c1C	none
Cc1nc(N2CCN(c3ccccc3O)CC2)c2c(-c3ccccc3)csc2n1	PABP FP inh active, eIF4H inh 100
O=S(=O)(c1cc(O)ccc1O)c1cccc2c(S(=O)(=O)c3cc(O)ccc3O)cccc12	none (no result: PABP FP inh, eIF4H inh)
CCC(C(=O)OCC(=O)Nc1cc(OC)ccc1OC)c1ccccc1 (stereo unspecified)	PABP FP inh active
C=C(C)C(=O)Nc1cccc(C2=NOC3(C2)C[C@@H](C(N)=O)N(C(=O)[C@H]2CCC(=O)N2)C3)c1 (stereo partly specified)	eIF4H inh 102.9
C[C@@H]1CN([C@@H](C)CO)C(=O)CCCn2nncc2CO[C@@H]1CN(C)S(=O)(=O)c1cccs1	none (no result: PABP FP inh, eIF4H inh)
Cc1cc(N(C)C)ccc1N=Nc1ccc(N)cc1	SKN-1 block 96.8 (no result: PABP FP inh, eIF4H inh)
Cc1ccc(/C=C2/NC(=O)N(Cc3ccc(Br)cc3)C2=O)o1	none
O=C(Cn1nnc(-c2ccc(F)cc2)n1)Nc1cccc(S(=O)(=O)N2CCCC2)c1	none (no result: PABP FP inh, eIF4H inh)
Cn1ccc(CC(=O)N2CCC(N3CCC(C(=O)N4CCCC4)CC3)CC2)c1	PABP FP inh active, eIF4H inh 52
COCC(C)NC(=O)CSc1nc2ccccc2c(=O)n1CCc1ccc(S(N)(=O)=O)cc1 (stereo unspecified)	none
COc1cccc(NC(=O)C2CCOC2=O)c1 (stereo unspecified)	none (no result: PABP FP inh, eIF4H inh)
COC(=O)[C@@]1(Cc2ccc(F)cc2)[C@H]2c3cc(C(=O)N(C)C)n(CCN4CCOCC4)c3C[C@H]2CN1C(=O)c1ccccc1	none (no result: PABP FP inh, eIF4H inh, MLLE-PAM2 inh)
O=C(/C=C/c1ccco1)NC(=S)Nc1ccc(C(=O)O)cc1	PABP FP inh active, eIF4H inh 97.1
CCCNc1cc(=S)nc(N)[nH]1	PABP FP inh inconclusive, eIF4H inh inconclusive, MLLE-PAM2 inh 42
COc1ccc(NC(=O)C2Cc3c(-c4ccc(Cl)cc4)ccnc3O2)cc1OC (stereo unspecified)	none (no result: PABP FP inh, eIF4H inh)
COc1ccc(S(=O)(=O)N2CCOC2CNC(=O)C(=O)NCCCN2CCCC2=O)cc1OC (stereo unspecified)	none (no result: PABP FP inh, eIF4H inh)
CN(C)c1ccc(/C=C/c2ccc3ccccc3n2)cc1	SKN-1 block 58
COc1cc(C(=O)NCC(c2cccs2)N2CCOCC2)cc(Br)c1OCc1ccccc1 (stereo unspecified)	none (no result: PABP FP inh, eIF4H inh)
Cc1ccc(-c2csc3ncnc(SCc4ccc(C(=O)O)cc4)c23)cc1	eIF4H inh 95
CCn1c(C)[n+](CC)c2ccc(C(=O)N(C)c3ccccc3)cc21	PABP FP inh active
CN1c2cccc3cccc(c23)N(C)C1c1cccs1	none
O=C(NCc1ccncc1)c1ccc(-c2ccc(F)c(F)c2)c2ccoc12	SKN-1 block 62 (no result: PABP FP inh, eIF4H inh)
O=C(NCc1ccccn1)Nc1ccc(Br)cc1Cl	none
O=C1NN(c2ccccc2)C(=O)/C1=C\c1ccc(-c2cc([N+](=O)[O-])ccc2O)o1	PABP FP inh active, eIF4H inh 92.0
C=C(C)CN(CC)c1nc(N)c(C#N)c(CC#N)c1C#N	PABP FP inh active, eIF4H inh 84
O=C(NC1CCCCCC1)c1ccco1	none
COc1cc2c(cc1NC(=O)c1ccc(C)c([N+](=O)[O-])c1)oc1ccccc12	eIF4H inh active
